# Experimental data taken from ChEMBL document CHEMBL2029346, “Discovery and synthesis of hydronaphthoquinones as novel proteasome inhibitors” (J Med Chem, 2012).
# Activity calls are given as the source filed them. The rule behind the calls is not given here.
# Legend:
# [1] = Inhibition of chymotrypsin-like activity of proteasome by fluorogenic assay; format: subcellular
# Outline: (§1)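 Purified rabbit 20S proteasome; CT-L activity measured by fluorogenic assay. Compounds were first screened for % CT-L inhibition, then dose-response runs gave IC50.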
# [2] = Inhibition of trypsin-like activity of proteasome by fluorogenic assay; format: subcellular
# [3] = Inhibition of chymotrypsin-like activity of proteasome at 10 uM by fluorogenic assay; format: subcellular; outline: as §1
# [4] = Inhibition of trypsin-like activity of proteasome at 10 uM by fluorogenic assay; format: subcellular
# MDA-MB-468 [5] = experiment: Inhibition of chymotrypsin-like activity of proteasome in human MDA-MB-468 cells assessed as accumulation of ubiquitinated cellular proteins after 11 hrs by Western blotting
# Outline: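 MDA-MB-468 cells (DMEM, 10% FCS, 37 °C, 5% CO2) given varying concentrations or DMSO for 11 h, then lysed in NP-40 buffer. Lysate (30 μg) was run on SDS-PAGE, transferred to nitrocellulose, probed with anti-ubiquitin, and detected by ECL.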
# Oryctolagus cuniculus [6] = species: Oryctolagus cuniculus; experiment: Inhibition of rabbit 20S proteasome activity at 10 uM after 30 mins
# Outline: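 Purified rabbit 20S proteasome (1.5 nM final) was preincubated with compound at 10 μM, or 0.1% DMSO vehicle, in 50 mM Tris-HCl pH 7.6 at room temperature for 30 min. Chymotrypsin-like activity was then read by fluorogenic assay before dialysis (t = 0) and normalized to the DMSO control.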
# [7] = Inhibition of chymotrypsin-like activity of proteasome in human MDA-MB-468 cells after 48 hrs
# Outline: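 MDA-MB-468 cells grown in DMEM with 10% FCS, penicillin/streptomycin, at 37 °C in 5% CO2. They were exposed to a range of concentrations or DMSO vehicle for 48 h, lysed in Tris pH 8.0/EDTA/NaCl/0.5% NP-40 for 30 min at 4 °C, and spun at 12000g. CT-L activity was read fluorogenically on 5 μg lysate, with lysate replacing purified proteasome.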
# Oryctolagus cuniculus [8] = species: Oryctolagus cuniculus; experiment: Irreversible inhibition of rabbit 20S proteasome activity at 10 uM after 30 mins measured after 0.5 to 18 hrs of dialysis
# Outline: (§2)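 Compound at 10 μM or 0.1% DMSO was preincubated with 1.5 nM rabbit 20S proteasome in 50 mM Tris-HCl pH 7.6 for 30 min at room temperature. Mixtures were dialysed (3500 MWCO) against the same buffer at 4 °C and sampled at 0, 0.5, 1, 4, 8 and 18 h. CT-L activity was normalized to DMSO control.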
# [9] = Inhibition of chymotrypsin-like activity of proteasome in human MDA-MB-231 cells after 48 hrs
# Outline: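 MDA-MB-231 cells exposed to a range of concentrations or DMSO vehicle for 48 h, then lysed (Tris pH 8.0, EDTA, NaCl, 0.5% NP-40). CT-L activity was measured fluorogenically using 5 μg lysate; IC50 derived.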
# MDA-MB-468 [10] = experiment: Antiproliferative activity against human MDA-MB-468 cells after 11 hrs by MTT assay; format: functional, cell-based; conditions: MDA-MB-468, 11 h
# Outline: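 MDA-MB-468 human breast cancer cells grown in DMEM with 10% FCS and penicillin/streptomycin at 37 °C, 5% CO₂. Cells plated, attached overnight, then exposed to varying compound concentrations or vehicle (DMSO) for 11 h.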
# [11] = Inhibition of chymotrypsin-like activity of proteasome in human MDA-MB-468 cells after 11 hrs by fluorogenic assay in whole cell extracts; conditions: MDA-MB-468, 11 h
# [12] = Inhibition of postglutamylpeptidase hydrolysis-like activity of proteasome by fluorogenic assay; format: subcellular
# Oryctolagus cuniculus [13] = species: Oryctolagus cuniculus; experiment: Irreversible inhibition of rabbit 20S proteasome activity at 10 uM after 30 mins measured after 4 hrs of dialysis; outline: as §2
smiles,measurement,setting,value
O=S(=O)(Nc1cc(Sc2nnn[nH]2)c(O)c2ccccc12)c1ccc(-c2ccccc2)s1,IC50,[1],230 nM
same,IC50,[2],550 nM
same,inhibition,[3],> 70%
O=S(=O)(Nc1cc(Sc2ncn[nH]2)c(O)c2ccccc12)c1ccc(Oc2ccccc2)cc1,IC50,[1],150 nM
same,IC50,[2],4200 nM
same,inhibition,[3],> 70%
O=S(=O)(Nc1cc(Sc2nnn[nH]2)c(O)c2ccccc12)c1ccc(C2CCCCC2)cc1,IC50,[1],230 nM
same,IC50,[2],1850 nM
same,inhibition,[3],> 70%
O=C(O)COc1cc(NS(=O)(=O)c2cccs2)c2ccccc2c1O,IC50,[1],> 100000 nM
O=S(=O)(Nc1cc(Sc2ncn[nH]2)c(O)c2ccccc12)c1cccc2ccccc12,IC50,[1],650 nM
same,inhibition,[4],< 70%
same,inhibition,[3],> 70%
O=S(=O)(Nc1cc(Sc2nnn[nH]2)c(O)c2ccccc12)c1ccc(-c2ccc(C(F)(F)F)cc2)cc1,IC50,[1],880 nM
same,inhibition,MDA-MB-468 [5],Dose-dependent effect
same,inhibition,Oryctolagus cuniculus [6],73%
same,IC50,[7],1010 nM
same,IC50,[2],1140 nM
same,inhibition,Oryctolagus cuniculus [8],Active
same,IC50,[9],440 nM
same,IC50,MDA-MB-468 [10],17000 nM
same,IC50,[11],15600 nM
same,inhibition,[3],> 70%
O=S(=O)(Nc1cc(Sc2ncn[nH]2)c(O)c2ccccc12)c1ccc(-c2ccccc2)s1,IC50,[1],730 nM
same,IC50,[2],2350 nM
same,inhibition,[3],> 70%
O=C(O)CCSc1cc(NS(=O)(=O)c2cccs2)c2ccccc2c1O,IC50,[1],5700 nM
O=C(O)CSc1cc(NS(=O)(=O)c2cccs2)c2ccccc2c1O,IC50,[1],3000 nM
same,IC50,[12],8100 nM
same,inhibition,Oryctolagus cuniculus [6],68%
same,IC50,[7],7220 nM
same,inhibition,[4],< 70%
same,inhibition,Oryctolagus cuniculus [8],Active
same,IC50,[9],3540 nM
same,inhibition,[3],> 70%
O=C(O)CS(=O)(=O)c1cc(NS(=O)(=O)c2cccs2)c2ccccc2c1O,IC50,[1],> 100000 nM
CC(C)C[C@H](NC(=O)[C@H](Cc1ccccc1)NC(=O)c1cnccn1)B(O)O,inhibition,Oryctolagus cuniculus [6],87%
same,inhibition,Oryctolagus cuniculus [13],inactive
O=S(=O)(Nc1cc(SCCO)c(O)c2ccccc12)c1cccs1,IC50,[1],> 5000 nM
CNC(=O)CCSc1cc(NS(=O)(=O)c2cccs2)c2ccccc2c1O,IC50,[1],> 5000 nM
O=C(O)c1ccccc1Sc1cc(NS(=O)(=O)c2cccs2)c2ccccc2c1O,IC50,[1],4050 nM
same,inhibition,[4],< 70%
same,inhibition,[3],> 70%
O=S(=O)(Nc1cc(Cl)c(O)c2ccccc12)c1cccs1,IC50,[1],> 30000 nM
CN(C)C(=O)CCSc1cc(NS(=O)(=O)c2cccs2)c2ccccc2c1O,IC50,[1],> 5000 nM
O=S(=O)(Nc1cc(Sc2nnn[nH]2)c(O)c2ccccc12)c1ccc2ccccc2c1,IC50,[1],400 nM
same,IC50,[2],1350 nM
same,inhibition,[3],> 70%
O=S(=O)(Nc1cc(Sc2nnn[nH]2)c(O)c2ccccc12)c1ccc(-c2ccccn2)s1,IC50,[1],480 nM
same,IC50,[2],1550 nM
same,inhibition,[3],> 70%
O=S(=O)(Nc1cc(Sc2nnn[nH]2)c(O)c2ccccc12)c1ccc(Oc2ccccc2)cc1,IC50,[1],220 nM
same,IC50,[2],1300 nM
same,inhibition,[3],> 70%
O=S(=O)(Nc1cc(Sc2ncn[nH]2)c(O)c2ccccc12)c1ccc(-c2ccc(C(F)(F)F)cc2)cc1,IC50,[1],2470 nM
same,IC50,[2],7200 nM
same,inhibition,[3],> 70%
O=S(=O)(Nc1cc(Sc2ncn[nH]2)c(O)c2ccccc12)c1ccc(-c2ccccc2)cc1,IC50,[1],280 nM
same,IC50,[2],4220 nM
same,inhibition,[3],> 70%
O=S(=O)(Nc1cc(Sc2nnn[nH]2)c(O)c2ccccc12)c1ccc(-c2ccc(F)cc2)cc1,IC50,[1],230 nM
same,IC50,[2],2000 nM
same,inhibition,[3],> 70%
O=S(=O)(Nc1cc(Sc2ncn[nH]2)c(O)c2ccccc12)c1ccc2ccccc2c1,IC50,[1],300 nM
same,IC50,[2],2000 nM
same,inhibition,[3],> 70%
COc1ccc(-c2ccc(S(=O)(=O)Nc3cc(Sc4nnn[nH]4)c(O)c4ccccc34)cc2)cc1,IC50,[1],400 nM
same,IC50,[2],2800 nM
same,inhibition,[3],> 70%
Cn1nnnc1Sc1cc(NS(=O)(=O)c2cccs2)c2ccccc2c1O,IC50,[1],4200 nM
same,inhibition,[4],< 70%
same,inhibition,[3],> 70%
CCCCCc1ccc(S(=O)(=O)Nc2cc(Sc3nnn[nH]3)c(O)c3ccccc23)cc1,IC50,[1],470 nM
same,IC50,[2],1450 nM
same,inhibition,[3],> 70%
O=S(=O)(Nc1cc(Sc2nnn[nH]2)c(O)c2ccccc12)c1ccc(Cl)cc1,IC50,[1],570 nM
same,IC50,[2],750 nM
same,inhibition,[3],> 70%
O=S(=O)(Nc1cc(Sc2ncn[nH]2)c(O)c2ccccc12)c1ccn(S(=O)(=O)c2ccccc2)c1,IC50,[1],1610 nM
same,inhibition,[4],< 70%
same,inhibition,[3],> 70%
O=C(O)CSc1ccc(NS(=O)(=O)c2cccs2)c2ccccc12,IC50,[1],> 100000 nM
O=S(=O)(Nc1cc(Br)c(O)c2ccccc12)c1cccs1,IC50,[1],> 30000 nM
CCOC(=O)CSc1cc(NS(=O)(=O)c2cccs2)c2ccccc2c1O,IC50,[1],> 10000 nM
O=S(=O)(Nc1cc(Sc2nnn[nH]2)c(O)c2ccccc12)c1ccc(Cl)c(Cl)c1,IC50,[1],540 nM
same,IC50,[2],570 nM
same,inhibition,[3],> 70%
O=S(=O)(Nc1cc(Sc2ncn[nH]2)c(O)c2ccccc12)c1ccc(C2CCCCC2)cc1,IC50,[1],300 nM
same,IC50,[2],7000 nM
same,inhibition,[3],> 70%
O=S(=O)(Nc1cc(I)c(O)c2ccccc12)c1cccs1,IC50,[1],> 30000 nM
O=S(=O)(Nc1cc(Sc2nnn[nH]2)c(O)c2ccccc12)c1ccc(Cl)s1,IC50,[1],630 nM
same,IC50,[2],1100 nM
same,inhibition,[3],> 70%
O=S(=O)(Nc1cc(Sc2ncn[nH]2)c(O)c2ccccc12)c1ccc(-c2ccc(F)cc2)cc1,IC50,[1],180 nM
same,IC50,[2],2370 nM
same,inhibition,[3],> 70%
O=S(=O)(Nc1cc(Sc2ncn[nH]2)c(O)c2ccccc12)c1cccs1,inhibition,[4],< 70%
same,inhibition,[3],> 70%
CCOc1cc(NS(=O)(=O)c2cccs2)c2ccccc2c1O,IC50,[1],> 5000 nM
O=S(=O)(Nc1ccc(O)c2ccccc12)c1cccs1,IC50,[1],> 30000 nM
CCSc1cc(NS(=O)(=O)c2cccs2)c2ccccc2c1O,IC50,[1],> 5000 nM
O=S(=O)(Nc1cc(Sc2nnn[nH]2)c(O)c2ccccc12)c1ccccc1,IC50,[1],600 nM
same,IC50,[2],1380 nM
same,inhibition,[3],> 70%
O=S(=O)(Nc1cc(Sc2nnn[nH]2)c(O)c2ccccc12)c1cccs1,IC50,[1],510 nM
same,IC50,[2],200 nM
same,inhibition,[3],> 70%
O=S(=O)(Nc1cc(Sc2ncn[nH]2)c(O)c2ccccc12)c1ccc(S(=O)(=O)c2ccccc2)s1,IC50,[1],1970 nM
same,inhibition,[4],< 70%
same,inhibition,[3],> 70%
O=S(=O)(Nc1cc(Sc2nnn[nH]2)c(O)c2ccccc12)c1ccc(-c2ccccc2)cc1,IC50,[1],220 nM
same,IC50,[2],4800 nM
same,inhibition,[3],> 70%
